According to ChEMBL document CHEMBL3102812 (J Med Chem, 2013):
In brackets after ≈: the same amount, converted by molar mass. Activity calls are given as the source filed them. The rule behind the calls is not given here.

Tested on: Mus musculus
Test: Toxicity in Swiss mouse at 20 mg/kg, po
Settings: in vivo

For `N#Cc1ccc(C(C(=O)N2CCN(c3ccc(C(F)(F)F)cc3)CC2)c2cccnc2)cc1` (stereo not drawn), the Activity was “Non-toxic”.
For `FC(F)(F)c1ccc(N(c2cncnc2)C2CCN(c3ccc(C(F)(F)F)cn3)CC2)cc1`, the Activity was “Non-toxic”.
In the case of `Cc1ncsc1C(=O)N1CCC(NC(c2ccc(C(F)(F)F)cc2)c2cccnc2)CC1` (stereo not drawn), the Activity is reported as “Non-toxic”.
In the case of `N#Cc1ccc(C(C(=O)N2CCN(c3ccc(C(F)(F)F)cn3)CC2)c2cccnc2)cc1` (stereo not drawn), the Activity is reported as “Non-toxic”.
With `N#Cc1ccc(C(c2cccnc2)N2CCC(NC(=O)c3c(F)cccc3F)CC2)cc1` (stereo not drawn) the Activity was “Non-toxic”.
With `N#Cc1ccc(C(O)(c2ccc(C(F)(F)F)cc2)c2cccnc2)cc1` (stereo not drawn) the Activity was “Non-toxic”.
In the case of `N#Cc1ccc(N(c2cccnc2)C2CCN(c3ccc(C(F)(F)F)cc3)CC2)cc1`, the Activity is reported as “Non-toxic”.

Tested on: Trypanosoma cruzi
Test: Antitrypanosomal activity against Trypanosoma cruzi Tulahuen 6 infected in Swiss mouse assessed as reduction in blood parasitemia at 20 mg/kg, po qd administered on day 8 post-infection for 10 days by microscopic analysis
Format: functional, organism-based
Set-up: dose 20 mg/kg
Settings: not given
Summary of the method: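 Infected Swiss mice dosed orally at 20 mg/kg once daily for up to 10 days starting day 8 pi; blood parasitemia followed by microscopy throughout dosing, scored as cleared or not during the dosing period.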

For `Cc1ncsc1C(=O)N1CCC(NC(c2ccc(C(F)(F)F)cc2)c2cccnc2)CC1` (stereo not drawn), the Activity was “inactive”.
With `N#Cc1ccc(C(c2cccnc2)N2CCC(NC(=O)c3c(F)cccc3F)CC2)cc1` (stereo not drawn) the Activity was “inactive”.
For `N#Cc1ccc(C(O)(c2ccc(C(F)(F)F)cc2)c2cccnc2)cc1` (stereo not drawn), the Activity was “Active”.

Tested on: not listed separately
Test: Kinetic aqueous solubility of the compound in phosphate buffer at pH 6.5 by nephelometric analysis
Settings: not given

Compared with `N#Cc1ccc(C(C(=O)N2CCN(c3ccc(C(F)(F)F)cc3)CC2)c2cccnc2)cc1` (stereo not drawn), `O=C([C@H](c1ccc(Cl)cc1)c1cccnc1)N1CCN(c2ccc(C(F)(F)F)cc2)CC1` is 1.9-fold lower in solubility kinetic: 3.1 µg/mL (≈ 6.88 µM) for the first, 1.6 µg/mL (≈ 3.48 µM) for the second.

`FC(F)(F)c1ccc(N(c2cccnc2)C2CCN(c3ccc(Cl)cc3)CC2)cc1` and `N#Cc1ccc(N(c2cccnc2)C2CCN(c3ccc(C(F)(F)F)cc3)CC2)cc1` cannot be ordered by solubility kinetic: less than 1.6 µg/mL for the first, less than 1.6 µg/mL for the second.

Going from `Cc1ccccc1CN1CCC(N(c2ccc(C(F)(F)F)cc2)c2cccnc2)CC1` to `N#Cc1ccccc1N1CCC(N(c2ccc(C(F)(F)F)cc2)c2cccnc2)CC1`, the solubility kinetic falls from 3.1 µg/mL (≈ 7.29 µM) to less than 1.6 µg/mL.

Going from `FC(F)(F)c1ccc(N(c2cncnc2)C2CCN(c3ccc(C(F)(F)F)cn3)CC2)cc1` to `N#Cc1ccc(C(C(=O)N2CCN(c3ccc(C(F)(F)F)cn3)CC2)c2cccnc2)cc1` (stereo not drawn), the solubility kinetic rises from less than 1.6 µg/mL to 6.3 µg/mL (≈ 14 µM).

Compared with `N#Cc1ccc(C(C(=O)N2CCN(c3ccc(C(F)(F)F)nc3)CC2)c2cccnc2)cc1` (stereo not drawn), `CC(C)(C)CC(=O)N1CCC(N(c2ccc(Cl)cc2)c2cccnc2)CC1` is 4-fold lower in solubility kinetic: 25 µg/mL (≈ 55.4 µM) for the first, 6.3 µg/mL (≈ 16.3 µM) for the second.

Tested on: not listed separately
Test: Kinetic aqueous solubility of the compound in phosphate buffer at pH 2 by nephelometric analysis
Settings: phosphate buffer

`N#Cc1ccc(C(C(=O)N2CCN(c3ccc(C(F)(F)F)cc3)CC2)c2cccnc2)cc1` (stereo not drawn) and `O=C([C@H](c1ccc(Cl)cc1)c1cccnc1)N1CCN(c2ccc(C(F)(F)F)cc2)CC1` cannot be ordered by solubility kinetic: greater than 100 µg/mL for the first, greater than 100 µg/mL for the second.

Compared with `FC(F)(F)c1ccc(N(c2cccnc2)C2CCN(c3ccc(Cl)cc3)CC2)cc1`, `N#Cc1ccc(N(c2cccnc2)C2CCN(c3ccc(C(F)(F)F)cc3)CC2)cc1` is lower in solubility kinetic: greater than 100 µg/mL for the first, 25 µg/mL (≈ 59.2 µM) for the second.

`Cc1ccccc1CN1CCC(N(c2ccc(C(F)(F)F)cc2)c2cccnc2)CC1` and `N#Cc1ccccc1N1CCC(N(c2ccc(C(F)(F)F)cc2)c2cccnc2)CC1` cannot be ordered by solubility kinetic: greater than 100 µg/mL for the first, greater than 100 µg/mL for the second.

First: FC(F)(F)c1ccc(N(c2cncnc2)C2CCN(c3ccc(C(F)(F)F)cn3)CC2)cc1
Second: N#Cc1ccc(C(C(=O)N2CCN(c3ccc(C(F)(F)F)cn3)CC2)c2cccnc2)cc1 (stereo not drawn)
The solubility kinetic of the first is 4-fold lower: 12.5 µg/mL (≈ 26.7 µM) for the first, 50 µg/mL (≈ 111 µM) for the second.

`N#Cc1ccc(C(C(=O)N2CCN(c3ccc(C(F)(F)F)nc3)CC2)c2cccnc2)cc1` (stereo not drawn) and `CC(C)(C)CC(=O)N1CCC(N(c2ccc(Cl)cc2)c2cccnc2)CC1` cannot be ordered by solubility kinetic: greater than 100 µg/mL for the first, greater than 100 µg/mL for the second.

Tested on: not listed separately
Test: Partition coefficient, log D of the compound at pH 7.4 by chromatographic method
Settings: octanol/water

Compared with `N#Cc1ccc(C(C(=O)N2CCN(c3ccc(C(F)(F)F)cc3)CC2)c2cccnc2)cc1` (stereo not drawn), `O=C([C@H](c1ccc(Cl)cc1)c1cccnc1)N1CCN(c2ccc(C(F)(F)F)cc2)CC1` is higher in chromatographic logD: 3.8 for the first, 4.5 for the second.

Going from `FC(F)(F)c1ccc(N(c2cccnc2)C2CCN(c3ccc(Cl)cc3)CC2)cc1` to `N#Cc1ccc(N(c2cccnc2)C2CCN(c3ccc(C(F)(F)F)cc3)CC2)cc1`, the chromatographic logD falls from greater than 5.3 to 4.7.

Going from `Cc1ccccc1CN1CCC(N(c2ccc(C(F)(F)F)cc2)c2cccnc2)CC1` to `N#Cc1ccccc1N1CCC(N(c2ccc(C(F)(F)F)cc2)c2cccnc2)CC1`, the chromatographic logD falls from greater than 5.3 to 4.9.

Compared with `FC(F)(F)c1ccc(N(c2cncnc2)C2CCN(c3ccc(C(F)(F)F)cn3)CC2)cc1`, `N#Cc1ccc(C(C(=O)N2CCN(c3ccc(C(F)(F)F)cn3)CC2)c2cccnc2)cc1` (stereo not drawn) is lower in chromatographic logD: 4.9 for the first, 3.5 for the second.

First: N#Cc1ccc(C(C(=O)N2CCN(c3ccc(C(F)(F)F)nc3)CC2)c2cccnc2)cc1 (stereo not drawn)
Second: CC(C)(C)CC(=O)N1CCC(N(c2ccc(Cl)cc2)c2cccnc2)CC1
The chromatographic logD of the first is lower: 3 for the first, 4.2 for the second.

Biological target: Cytochrome P450 3A4 (Homo sapiens, UniProt P08684)
Test: Inhibition of CYP3A4 in human liver microsomes assessed as 6beta-hydroxylation of testosterone
Settings: not given

Sequence of Cytochrome P450 3A4 (P08684 whole entry): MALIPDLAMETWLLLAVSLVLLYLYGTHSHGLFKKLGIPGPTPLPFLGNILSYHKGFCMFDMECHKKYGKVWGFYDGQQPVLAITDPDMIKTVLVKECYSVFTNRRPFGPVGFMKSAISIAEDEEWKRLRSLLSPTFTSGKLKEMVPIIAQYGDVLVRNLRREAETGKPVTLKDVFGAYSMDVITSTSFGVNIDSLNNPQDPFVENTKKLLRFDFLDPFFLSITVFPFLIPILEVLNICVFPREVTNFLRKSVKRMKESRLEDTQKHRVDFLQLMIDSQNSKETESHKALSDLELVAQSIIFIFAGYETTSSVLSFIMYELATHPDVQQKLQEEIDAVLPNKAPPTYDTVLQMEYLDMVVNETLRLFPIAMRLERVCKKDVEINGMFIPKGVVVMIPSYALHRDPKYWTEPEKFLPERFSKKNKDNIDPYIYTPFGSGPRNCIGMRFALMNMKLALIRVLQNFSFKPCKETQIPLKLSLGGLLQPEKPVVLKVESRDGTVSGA

Compared with `N#Cc1ccc(C(C(=O)N2CCN(c3ccc(C(F)(F)F)cc3)CC2)c2cccnc2)cc1` (stereo not drawn), `O=C([C@H](c1ccc(Cl)cc1)c1cccnc1)N1CCN(c2ccc(C(F)(F)F)cc2)CC1` is lower in IC50: greater than 20000 nM for the first, 17000 nM for the second. The second is the more potent here.

`FC(F)(F)c1ccc(N(c2cncnc2)C2CCN(c3ccc(C(F)(F)F)cn3)CC2)cc1` and `N#Cc1ccccc1N1CCC(N(c2ccc(C(F)(F)F)cc2)c2cccnc2)CC1` are within 1.5-fold of each other in IC50: 6300 nM for the first, 5200 nM for the second.

`N#Cc1ccc(C(C(=O)N2CCN(c3ccc(C(F)(F)F)cn3)CC2)c2cccnc2)cc1` (stereo not drawn) and `N#Cc1ccc(C(C(=O)N2CCN(c3ccc(C(F)(F)F)nc3)CC2)c2cccnc2)cc1` (stereo not drawn) cannot be ordered by IC50: greater than 20000 nM for the first, greater than 20000 nM for the second.

Tested on: Trypanosoma cruzi
Test: Antitrypanosomal activity against Trypanosoma cruzi Tulahuen 6 amastigotes infected in rat L6 cells after 96 hrs by colorimetric method
Format: functional, organism-based
Settings: Tulahuen 6, L6, 96 h

Compared with `FC(F)(F)c1ccc(N2CCC(N(c3ccc(C(F)(F)F)cc3)c3cccnc3)CC2)cc1`, `N#Cc1ccc(N(c2cccnc2)C2CCN(c3ccc(C(F)(F)F)cc3)CC2)cc1` is 5.7-fold lower in IC50: 17 nM for the first, 3 nM for the second. The second is the more potent here.

`N#Cc1ccc(C(C(=O)N2CCN(c3ccc(C(F)(F)F)cc3)CC2)c2cccnc2)cc1` (stereo not drawn) and `N#Cc1ccc(C(C(=O)N2CCN(c3ccc(C(F)(F)F)cn3)CC2)c2cccnc2)cc1` (stereo not drawn) are the same in IC50: 12 nM for the first, 12 nM for the second.

Compared with `FC(F)(F)c1ccc(N(c2cncnc2)C2CCN(c3ccc(C(F)(F)F)cn3)CC2)cc1`, `Cc1ncsc1C(=O)N1CCC(NC(c2ccc(C(F)(F)F)cc2)c2cccnc2)CC1` (stereo not drawn) is 12-fold higher in IC50: 5 nM for the first, 58 nM for the second.

In the case of `N#Cc1ccc(C(c2cccnc2)N2CCC(NC(=O)c3c(F)cccc3F)CC2)cc1` (stereo not drawn), the IC50 is reported as 19 nM.
